Assay [1] concerns Fusarium graminearum. Put plainly: Fungicidal activity against Fusarium graminearum assessed as mycelium growth inhibition by mycelium growth rate method. Type of assay: functional, organism-based. A digest of the protocol: (§1)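 EC50 was calculated by the […] from in vitro growth-rate inhibition ratios. Inhibition (%) = (D1 − D2)/D1 × 100, taken from mean mycelial diameters of the blank (D1) and the treated plates (D2) once mycelia had grown completely. Fenpiclonil served as control.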

Assay [2] concerns Alternaria solani. Put plainly: Fungicidal activity against Alternaria solani assessed as mycelium growth inhibition by mycelium growth rate method. Format: functional, organism-based. In outline: as §1
Assay [3] deals with Fusarium graminearum. Description: Fungicidal activity against Fusarium graminearum assessed as mycelium growth inhibition at 50 ug/mL by mycelium growth rate method. Type of assay: functional. Particulars: read-out: GI. In outline:
(§2)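 In vitro mycelium growth rate method, with fenpiclonil as control. Compounds were tested at 50, 20 and 10 μg mL-1. Mycelial diameters were measured once the mycelia had grown completely. Inhibition (%) = (D1 − D2)/D1 × 100, where D1 is the mean mycelial diameter in the blank and D2 is the mean diameter with compound.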

Assay [4] has as its system Fusarium oxysporum. Put plainly: Fungicidal activity against Fusarium oxysporum assessed as mycelium growth inhibition by mycelium growth rate method. Type of assay: functional, organism-based. In outline:
as §1

The subject of assay [5] is Botryosphaeria berengeriana. Description: Fungicidal activity against Botryosphaeria berengeriana assessed as mycelium growth inhibition at 50 ug/mL by mycelium growth rate method. Format: functional. Particulars: read-out: GI. In outline: as §2
The test system of assay [6] is Alternaria solani. Put plainly: Fungicidal activity against Alternaria solani assessed as mycelium growth inhibition at 50 ug/mL by mycelium growth rate method. Type of assay: functional. Particulars: read-out: GI. In outline: as §2
For assay [7], the system named is Mycosphaerella arachidis. Put plainly: Fungicidal activity against Mycosphaerella arachidis assessed as mycelium growth inhibition by mycelium growth rate method. Type of assay: functional, organism-based. In outline: as §1
The subject of assay [8] is Fusarium oxysporum. Put plainly: Fungicidal activity against Fusarium oxysporum assessed as mycelium growth inhibition at 50 ug/mL by mycelium growth rate method. Format: functional. Conditions: read-out: GI. In outline:
as §2

Assay [9] deals with Botryosphaeria berengeriana. Description: Fungicidal activity against Botryosphaeria berengeriana assessed as mycelium growth inhibition by mycelium growth rate method. Format: functional, organism-based. In outline: as §1
Assay [10] relates to Mycosphaerella arachidis. Put plainly: Fungicidal activity against Mycosphaerella arachidis assessed as mycelium growth inhibition at 50 ug/mL by mycelium growth rate method. Type of assay: functional. Particulars: read-out: GI. A digest of the protocol:
as §2

The subject of assay [11] is Fusarium graminearum. Put plainly: Fungicidal activity against Fusarium graminearum assessed as mycelium growth inhibition at 20 ug/mL by mycelium growth rate method. Format: functional. Particulars: read-out: GI. A digest of the protocol: as §2
In assay [12] the test system is Mycosphaerella arachidis. Put plainly: Fungicidal activity against Mycosphaerella arachidis assessed as mycelium growth inhibition at 10 ug/mL by mycelium growth rate method. Type of assay: functional. Particulars: read-out: GI. In outline: as §2
For assay [13], the system named is Fusarium oxysporum. Put plainly: Fungicidal activity against Fusarium oxysporum assessed as mycelium growth inhibition at 10 ug/mL by mycelium growth rate method. Type of assay: functional. Conditions: read-out: GI. In outline: as §2
The subject of assay [14] is Fusarium graminearum. Description: Fungicidal activity against Fusarium graminearum assessed as mycelium growth inhibition at 10 ug/mL by mycelium growth rate method. Particulars: read-out: GI. Format: functional. A digest of the protocol: as §2
Assay [15] concerns Botryosphaeria berengeriana. Description: Fungicidal activity against Botryosphaeria berengeriana assessed as mycelium growth inhibition at 20 ug/mL by mycelium growth rate method. Type of assay: functional. Conditions: read-out: GI. In outline: as §2
The test system of assay [16] is Alternaria solani. Description: Fungicidal activity against Alternaria solani assessed as mycelium growth inhibition at 20 ug/mL by mycelium growth rate method. Type of assay: functional. Particulars: read-out: GI. In outline:
as §2

Assay [17] has as its system Fusarium oxysporum. Put plainly: Fungicidal activity against Fusarium oxysporum assessed as mycelium growth inhibition at 20 ug/mL by mycelium growth rate method. Conditions: read-out: GI. Type of assay: functional. In outline: as §2
Assay [18] relates to Mycosphaerella arachidis. Put plainly: Fungicidal activity against Mycosphaerella arachidis assessed as mycelium growth inhibition at 20 ug/mL by mycelium growth rate method. Format: functional. Conditions: read-out: GI. A digest of the protocol: as §2
In assay [19] the test system is Alternaria solani. Put plainly: Fungicidal activity against Alternaria solani assessed as mycelium growth inhibition at 10 ug/mL by mycelium growth rate method. Format: functional. Conditions: read-out: GI. In outline:
as §2

The subject of assay [20] is Botryosphaeria berengeriana. Description: Fungicidal activity against Botryosphaeria berengeriana assessed as mycelium growth inhibition at 10 ug/mL by mycelium growth rate method. Type of assay: functional. Particulars: read-out: GI. In outline: as §2

≈ marks a conversion by molar mass, not a printed value. Bounds are passed on as bounds.

Regarding `O=[N+]([O-])c1cc([N+](=O)[O-])c(-c2ccsc2)cc1F`, the EC50 with Fusarium graminearum [1] came out at 27.5 µg/mL (≈ 103 µM); in the assay with Alternaria solani [2], 25.2 µg/mL (≈ 94 µM); in the assay on Fusarium oxysporum [4], 4.42 µg/mL (≈ 16.5 µM); in the assay with Mycosphaerella arachidis [7], 7.16 µg/mL (≈ 26.7 µM); in assay [9] it was 4.41 µg/mL (≈ 16.4 µM). Moreover, the inhibition of growth at 50 µg/mL with Fusarium graminearum [3] was 100%; in [5], 100%; in the assay with Alternaria solani [6] it was 68%; with Fusarium oxysporum [8], 100%; with Mycosphaerella arachidis [10], 100%.
Consider `O=[N+]([O-])c1cc(-c2ccccc2[N+](=O)[O-])cs1`, for which the inhibition of growth at 20 µg/mL was found to be 7% with Fusarium graminearum [11]; 9% in assay [15]; 16% with Alternaria solani [16]; 0% in the assay with Fusarium oxysporum [17]; 16% in the assay with Mycosphaerella arachidis [18]. Moreover, the inhibition of growth at 10 µg/mL was 8% in the assay with Mycosphaerella arachidis [12]; 0% in the assay on Fusarium oxysporum [13]; 1% in the assay on Fusarium graminearum [14]; 6% with Alternaria solani [19]; 0% in assay [20]. Further, the inhibition of growth at 50 µg/mL with Fusarium graminearum [3] worked out at 25%; in [5], 20%; with Alternaria solani [6], 22%; in the assay on Fusarium oxysporum [8] it was 0%; with Mycosphaerella arachidis [10], 20%.
Take `O=[N+]([O-])c1cc(-c2ccc(F)cc2[N+](=O)[O-])cs1`: the inhibition of growth at 20 µg/mL in the assay on Fusarium graminearum [11] is 0%; in assay [15], 10%; in the assay with Alternaria solani [16] it was 25%; in the assay with Fusarium oxysporum [17] it was 17%; in the assay on Mycosphaerella arachidis [18], 27%. Besides, the inhibition of growth at 10 µg/mL in the assay with Mycosphaerella arachidis [12] came to 11%; with Fusarium oxysporum [13] it was 7%; in the assay with Fusarium graminearum [14], 0%; with Alternaria solani [19], 6%; in assay [20] it was 4%. For the same compound, the inhibition of growth at 50 µg/mL with Fusarium graminearum [3] is 12%; in assay [5], 46%; in the assay on Alternaria solani [6], 41%; in the assay with Fusarium oxysporum [8], 25%; in the assay on Mycosphaerella arachidis [10], 44%.
Consider `O=[N+]([O-])c1cc(-c2cc(F)ccc2[N+](=O)[O-])cs1`, for which the inhibition of growth at 20 µg/mL was determined as 0% in the assay with Fusarium graminearum [11]; 8% in assay [15]; 16% in the assay on Alternaria solani [16]; 10% with Fusarium oxysporum [17]; 22% with Mycosphaerella arachidis [18]. The inhibition of growth at 10 µg/mL (in the assay with Mycosphaerella arachidis [12]; in the assay with Fusarium oxysporum [13]; with Fusarium graminearum [14]; in the assay on Alternaria solani [19]; in [20]) was 0% each time. Also, the inhibition of growth at 50 µg/mL came to 16% in the assay with Fusarium graminearum [3]; 27% in assay [5]; 35% with Alternaria solani [6]; 28% with Fusarium oxysporum [8]; 33% with Mycosphaerella arachidis [10].
In the case of `O=[N+]([O-])c1ccccc1-c1ccsc1`, the inhibition of growth at 20 µg/mL is 43% in the assay with Fusarium graminearum [11]; 68% in [15]; 30% in the assay on Alternaria solani [16]; 31% in the assay on Fusarium oxysporum [17]; 0% in the assay on Mycosphaerella arachidis [18]. In addition, the inhibition of growth at 10 µg/mL in the assay with Mycosphaerella arachidis [12] is 0%; with Fusarium oxysporum [13], 12%; with Fusarium graminearum [14], 13%; in the assay on Alternaria solani [19] it was 0%; in [20], 20%. For the same compound, the inhibition of growth at 50 µg/mL in the assay on Fusarium graminearum [3] came out at 65%; in [5] it was 88%; with Alternaria solani [6], 75%; in the assay on Fusarium oxysporum [8], 68%; in the assay on Mycosphaerella arachidis [10], 18%.
On to `O=[N+]([O-])c1cc(F)ccc1-c1ccsc1`, for which the inhibition of growth at 20 µg/mL is 30% with Fusarium graminearum [11]; 20% in assay [15]; 35% in the assay with Alternaria solani [16]; 50% with Fusarium oxysporum [17]; 0% with Mycosphaerella arachidis [18]. The inhibition of growth at 10 µg/mL is 0% in the assay with Mycosphaerella arachidis [12]; 0% in the assay with Fusarium oxysporum [13]; 8% in the assay on Fusarium graminearum [14]; 10% in the assay on Alternaria solani [19]; 0% in [20]. Besides, the inhibition of growth at 50 µg/mL with Fusarium graminearum [3] was found to be 39%; in [5], 80%; in the assay on Alternaria solani [6], 55%; in the assay with Fusarium oxysporum [8], 75%; in the assay with Mycosphaerella arachidis [10], 0%.
Consider `O=[N+]([O-])c1ccc(F)cc1-c1ccsc1`, for which the inhibition of growth at 20 µg/mL in the assay on Fusarium graminearum [11] turned out to be 43%; in assay [15] it was 36%; in the assay on Alternaria solani [16], 25%; in the assay on Fusarium oxysporum [17], 50%; in the assay on Mycosphaerella arachidis [18], 12%. Besides, the inhibition of growth at 10 µg/mL was determined as 0% in the assay on Mycosphaerella arachidis [12]; 18% in the assay with Fusarium oxysporum [13]; 21% with Fusarium graminearum [14]; 5% with Alternaria solani [19]; 0% in assay [20]. Besides, the inhibition of growth at 50 µg/mL in the assay on Fusarium graminearum [3] was determined as 65%; in [5], 72%; in the assay on Alternaria solani [6], 75%; in the assay on Fusarium oxysporum [8], 87%; in the assay with Mycosphaerella arachidis [10], 25%.
As to `O=[N+]([O-])c1cc(Cl)ccc1-c1ccsc1`, the inhibition of growth at 20 µg/mL with Fusarium graminearum [11] amounted to 21%; in assay [15], 38%; with Alternaria solani [16] it was 20%; in the assay with Fusarium oxysporum [17], 43%; in the assay with Mycosphaerella arachidis [18], 6%. Further, the inhibition of growth at 10 µg/mL came out at 0% in the assay with Mycosphaerella arachidis [12]; 25% with Fusarium oxysporum [13]; 13% with Fusarium graminearum [14]; 0% with Alternaria solani [19]; 14% in assay [20]. Also, the inhibition of growth at 50 µg/mL amounted to 39% with Fusarium graminearum [3]; 80% in assay [5]; 55% in the assay on Alternaria solani [6]; 75% in the assay on Fusarium oxysporum [8]; 25% in the assay on Mycosphaerella arachidis [10].
`O=[N+]([O-])c1cc(Cl)cc(Cl)c1-c1ccsc1`: the inhibition of growth at 20 µg/mL was found to be 26% in the assay with Fusarium graminearum [11]; 72% in assay [15]; 55% in the assay on Alternaria solani [16]; 81% with Fusarium oxysporum [17]; 18% with Mycosphaerella arachidis [18]. The inhibition of growth at 10 µg/mL in the assay on Mycosphaerella arachidis [12] was 0%; in the assay on Fusarium oxysporum [13], 56%; with Fusarium graminearum [14], 8%; in the assay on Alternaria solani [19] it was 20%; in [20] it was 42%. Also, the inhibition of growth at 50 µg/mL is 39% with Fusarium graminearum [3]; 82% in assay [5]; 60% with Alternaria solani [6]; 87% in the assay on Fusarium oxysporum [8]; 25% in the assay with Mycosphaerella arachidis [10].
As to `O=[N+]([O-])c1cc(F)c(Cl)cc1-c1ccsc1`, the inhibition of growth at 20 µg/mL in the assay with Fusarium graminearum [11] worked out at 30%; in assay [15], 74%; in the assay on Alternaria solani [16], 35%; with Fusarium oxysporum [17] it was 43%; with Mycosphaerella arachidis [18] it was 18%. In addition, the inhibition of growth at 10 µg/mL in the assay with Mycosphaerella arachidis [12] worked out at 0%; in the assay on Fusarium oxysporum [13], 18%; with Fusarium graminearum [14], 0%; with Alternaria solani [19], 0%; in [20], 64%. Moreover, the inhibition of growth at 50 µg/mL with Fusarium graminearum [3] stood at 47%; in assay [5] it was 80%; with Alternaria solani [6], 60%; in the assay on Fusarium oxysporum [8] it was 87%; in the assay on Mycosphaerella arachidis [10] it was 25%.
As for `O=[N+]([O-])c1c(Cl)c(Cl)cc(Cl)c1-c1ccsc1`, the EC50 is > 50 µg/mL with Fusarium graminearum [1]; > 50 µg/mL with Alternaria solani [2]; > 50 µg/mL with Fusarium oxysporum [4]; > 50 µg/mL in the assay on Mycosphaerella arachidis [7]; 36.7 µg/mL (≈ 119 µM) in [9]. The inhibition of growth at 50 µg/mL with Fusarium graminearum [3] stood at 47%; in [5], 90%; in the assay on Alternaria solani [6], 49%; in the assay on Fusarium oxysporum [8], 36%; in the assay on Mycosphaerella arachidis [10] it was 50%.
Turning to `N#Cc1c[nH]cc1-c1cccc(Cl)c1Cl` [FENPICLONIL], the inhibition of growth at 50 µg/mL in the assay on Fusarium graminearum [3] came to 100%; in [5] it was 100%; with Alternaria solani [6], 100%; in the assay with Fusarium oxysporum [8], 18%; in the assay with Mycosphaerella arachidis [10], 100%. The EC50 with Fusarium oxysporum [4] was > 50 µg/mL.
